What all share (format): functional
The subject of assay [1] is Human betaherpesvirus 5. The assay is described as follows: Antiviral activity against Human cytomegalovirus (AD169 strain). Conditions: read-out: ID50 (the source's name). The gist of the method:
(§1)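 WI-38 monolayers were infected, with virus adsorbed for 1–2 h. They were then overlaid with EMEM maintenance medium (1% carboxymethyl cellulose, 2.5% FBS) containing duplicate drug dilutions. Monolayers were stained after 4–6 days at 37 °C. ID50 was taken as the concentration giving 50% plaque reduction versus virus controls. Titrations were done in duplicate.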

In assay [2] the test system is Human alphaherpesvirus 1. The assay is described as follows: Antiviral activity against Herpes simplex virus-1 (Schooler strain). Conditions: read-out: ID50 (the source's name). The method, boiled down:
as §1

Assay [3] relates to WI-38. The assay is described as follows: Tested for growth inhibition against WI-38 cells. The settings on record: Homo sapiens, read-out: ID50 (the source's name). The method, boiled down: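 WI-38 cells seeded at 1.2 × 10^6 per well, incubated overnight at 37 °C, then refed with growth medium (EMEM, 10% FBS) holding serial drug dilutions or none, for 3 more days at 37 °C. Quadruplicate cultures per concentration trypsinized and counted daily for viable cells by trypan blue exclusion.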

In assay [4] the test system is Vaccinia virus. Nature of the assay: Antiviral activity against vaccinia virus (CL strain). The settings on record: Orthopoxvirus vaccinia; read-out: ID50 (the source's name).
Assay [5] has as its system Human alphaherpesvirus 3. Nature of the assay: Antiviral activity against Varicella zoster virus (Ellen strain). The settings on record: read-out: ID50 (the source's name). The method, boiled down: as §1
The nature of assay [6]: Antiviral activity against Herpes simplex virus-1 (KOS strain). Conditions: Human alphaherpesvirus 1; read-out: ID50 (the source's name). The gist of the method:
as §1

The test system of assay [7] is Human alphaherpesvirus 1. Nature of the assay: Antiviral activity against Herpes simplex virus-1 (thymidine kinase deficient strains isolated as BVaraU resistant mutants of HSV-1 (KOS)). The settings on record: read-out: ID50 (the source's name). The method, boiled down: as §1
Assay [8] deals with Cercopithecine alphaherpesvirus 9. Nature of the assay: Antiviral activity against Simina varicella virus (G815 strain). The settings on record: read-out: ID50 (the source's name). The method, boiled down:
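Simian varicella virus G815 was grown from infected Vero cells and assayed by plaque reduction on Vero monolayers. Virus was adsorbed 1–2 h, then overlaid with EMEM (1% carboxymethyl cellulose, 2.5% FBS) containing duplicate drug dilutions. Staining was after 4–6 days at 37 °C. ID50 was the concentration giving 50% plaque reduction versus virus controls.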

The test system of assay [9] is Human alphaherpesvirus 3. The assay is described as follows: Antiviral activity against Varicella zoster virus (Kanno-Kohmura thymidine kinase deficient strain). Conditions: read-out: ID50 (the source's name). The gist of the method:
as §1

The subject of assay [10] is Human alphaherpesvirus 3. The assay is described as follows: Antiviral activity against Varicella zoster virus (Ito strain). Conditions: read-out: ID50 (the source's name). The method, boiled down: as §1
Assay [11] concerns Human alphaherpesvirus 3. Nature of the assay: Antiviral activity against Varicella zoster virus (Oka strain). Conditions: read-out: ID50 (the source's name). The method, boiled down: as §1
For assay [12], the system named is Human alphaherpesvirus 3. Nature of the assay: Antiviral activity against Varicella zoster virus (ppIIa strain). The settings on record: read-out: ID50 (the source's name). The method, boiled down: as §1
In assay [13] the test system is Human alphaherpesvirus 3. The assay is described as follows: Antiviral activity against Varicella zoster virus (9021 strain). Conditions: read-out: ID50 (the source's name). The method, boiled down:
as §1

From ChEMBL document CHEMBL1126655, “Synthesis and antiviral activity of novel isonucleoside analogs” (J Med Chem, 1993) come the findings set out here.

Take `Nc1ccn([C@@H]2CO[C@H](CO)[C@H]2CO)c(=O)n1`: the IC50 in assay [1] was 100 µM; in assay [2], 40 µM; in assay [3] it was 160 µM; in assay [4], 400 µM; in [5], 0.4 µM.
As to `O=c1ccn([C@@H]2CO[C@H](CO)[C@H]2CO)c(=O)[nH]1`, the figures for the IC50 in assay [1], in assay [2] and in assay [5] were greater than 410 µM, greater than 410 µM and 100 µM, respectively.
Consider `O=c1[nH]c(=O)n([C@@H]2CO[C@H](CO)[C@H]2CO)cc1I`, for which the IC50 in assay [1] is greater than 270 µM; in assay [2], 140 µM; in assay [5], 70 µM.
`O=c1[nH]c(=O)n([C@@H]2CO[C@H](CO)[C@H]2CO)cc1/C=C/Br`: the IC50 is greater than 290 µM in assay [1]; 3000 nM in [6]; 3 µM in assay [2]; greater than 290 µM in assay [7]; 30 µM in assay [8]; greater than 300 µM in assay [9]. For the same compound, the IC50 is greater than 800 µM in assay [3]; greater than 290 µM in assay [4]; 0.1 µM in [5]; 60 nM in assay [10]; 3000 nM in [11]; 300 nM in assay [12]. In addition, the IC50 in assay [13] turned out to be 500 nM.
On to `Cc1cn([C@@H]2CO[C@H](CO)[C@H]2CO)c(=O)nc1N`, for which the IC50 in assay [1] was greater than 390 µM; in [2] it was 390 µM; in [5], 200 µM.
